Compound activity: PubChem BioAssay, Broad Institute
T cruzi growth-1: blocks T. cruzi growth in NIH3T3 culture. 5.9% of 77,000 active. inhibition, % at 8.34 µM. T. cruzi beta-gal in NIH3T3, GalScreen luminescence, 90 h. AID 624255;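 active means mean inhibition above about 93%, with at least 55% of replicates each passing it, limit read from the data, passing the limit was not always enough; inconclusive means only one of those two conditions holds; inactive means neither condition holds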
IDH1 R132H inh: blocks human IDH1 R132H reductase activity; O75874; 0.18% of 70,000 active; AID 624101; inhibition, % at 10 µM; diaphorase/resazurin fluorescence, 60 min; in the data active means inhibition above about 34%; inconclusive means no clear call, values can overlap the other calls; inactive means below about 11%;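 further: 0% = DMSO and 100% = no enzyme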
KDM4C inh: KDM4C (human) demethylase inhibition. GST-KDM4C 2-372, H3K9me3 peptide, LANCE TR-FRET. AID 720574. 0.15% of 96,000 active. inhibition, % at 12.5 µM;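 active means mean replicate inhibition above about 25%, with at least 55% of replicates also reaching it, limit read from the data, passing the limit was not always enough; inconclusive means only one of those two conditions met; inactive means neither condition met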
Target sequence (Q9H3R0 2-372 limits assumed): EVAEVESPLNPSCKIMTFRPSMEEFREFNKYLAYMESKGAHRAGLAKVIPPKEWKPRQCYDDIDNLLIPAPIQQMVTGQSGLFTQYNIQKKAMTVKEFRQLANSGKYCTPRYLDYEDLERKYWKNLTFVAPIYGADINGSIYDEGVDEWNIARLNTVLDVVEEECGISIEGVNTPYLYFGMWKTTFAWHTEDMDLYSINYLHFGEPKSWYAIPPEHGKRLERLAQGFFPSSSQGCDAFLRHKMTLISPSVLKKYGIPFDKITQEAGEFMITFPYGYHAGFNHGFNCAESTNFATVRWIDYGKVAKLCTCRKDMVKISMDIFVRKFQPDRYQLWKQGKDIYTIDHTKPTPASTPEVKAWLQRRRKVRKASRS
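Test system – GST-tagged GASC-1 (JMJD2C) catalytic fragment, aa 2-372 · Medium – HEPES buffer, pH 7.5, plus ascorbate · Reagent – H3K9me3 peptide with Fe(II)/2OG · Compound – one test concentration per compound · Timing – 30 min reaction, 60 min detection, RT · Technique – TR-FRET with Eu antibody and ULight streptavidin, EDTA stop · Read-out basis – inhibition from TR-FRET ratio decrease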
T cruzi growth-2: inhibitors of T. cruzi proliferation. inhibition, % at 8.35 µM. T. cruzi beta-gal in NIH3T3, GalScreen luminescence, 90 h. shares compounds with T cruzi growth-1. 72% of 5,600 active;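 active means mean replicate inhibition above about 95% and at least 55% of replicates individually reaching it, limit read from the data; inconclusive means only one of the two criteria is met; inactive means neither criterion is met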
T cruzi growth-3: blocks T. cruzi growth in NIH3T3 host cells; inhibition, % at 2.09 µM; 21% of 5,600 active; AID 651740; shares compounds with T cruzi growth-1; T. cruzi beta-gal in NIH3T3, GalScreen luminescence, 90 h;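 active means mean inhibition above about 95%, with at least 55% of replicates also reaching it, limit read from the data; inconclusive means meets just one of the two conditions; inactive means meets neither condition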;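 further: plate controls were neutral control median for no effect and positive control median for full effect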
NIH3T3 tox: kills mouse NIH/3T3 fibroblasts; 14% of 5,600 active; cytotoxicity (signal decrease), % at 8.35 µM; AID 651742; shares compounds with T cruzi growth-1; NIH/3T3 viability, CellTiter-Glo ATP luminescence, 90 h;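 active means mean signal decrease across replicates above about 35% based on untreated-well scatter, with enough replicates individually passing, limit read from the data; inconclusive means no rule stated though some were filed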;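 further: 0% = median of neutral control wells and 100% = median of positive control wells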
3T3 cytotox 2: kills mouse NIH/3T3 fibroblasts; 56% of 5,600 active; shares compounds with T cruzi growth-1; NIH/3T3 viability, CellTiter-Glo ATP luminescence, 90 h; inhibition, % at 24.9 µM;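 active means mean loss of cell viability signal at or above a set limit, and enough replicates individually reaching it; inconclusive means meets only the mean limit or only the replicate share; inactive means meets neither condition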;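 further: 0% = median of neutral control wells and 100% = median of positive control wells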
Starred values were filed as active, the others as inactive; ! = a repeat was not active. Shown is part of a subset that was picked to be rich in hits.

Results for Cc1ccc(-c2ccc3c(c2)O[C@@H](CN(C)C(=O)C2CCC2)[C@@H](C)CN([C@@H](C)CO)S3(=O)=O)cc1 ?
T cruzi growth-1: 31; KDM4C inh: 0

What do the screens show for `COc1ccc(CN(C)C[C@H]2OCCCC[C@@H](C)Oc3ccc(NS(=O)(=O)c4ccccc4)cc3C(=O)N([C@H](C)CO)C[C@H]2C)cc1`?
T cruzi growth-1: -18; KDM4C inh: 0

How did CC(C)CC#Cc1ccc2c(c1)O[C@@H](CN(C)Cc1ccc3c(c1)OCO3)[C@H](C)CN([C@H](C)CO)S2(=O)=O do in these assays?
T cruzi growth-1: 61; IDH1 R132H inh: 0

How did Cc1ccc(S(=O)(=O)Nc2ccc3c(c2)C(=O)N([C@H](C)CO)C[C@@H](C)[C@@H](CN(C)S(=O)(=O)c2ccc(F)cc2)OCCCC[C@H](C)O3)cc1 do in these assays?
IDH1 R132H inh: -1; KDM4C inh: 0

Results for O=C(c1ccc(F)cc1)N1CCCCN2[C@@H](CO)[C@H](c3ccc(-c4ccc(F)cc4)cc3)[C@@H]2C1 ?
T cruzi growth-1: 104*; T cruzi growth-2: 89; T cruzi growth-3: 19; NIH3T3 tox: 44*; 3T3 cytotox 2: 106*

What do the screens show for `CN(C)C(=O)c1ccc(-c2ccc3c(c2)[C@@H]2[C@@H](CCN2C(=O)Cc2ccccn2)[C@H](CO)N3C)cc1`?
T cruzi growth-1: 104*; KDM4C inh: 0; T cruzi growth-2: 104*; T cruzi growth-3: 62; NIH3T3 tox: -23; 3T3 cytotox 2: 5

Results for C[C@@H]1CCCCO[C@@H](CN(C)S(=O)(=O)c2cccs2)[C@H](C)CN([C@H](C)CO)C(=O)c2cc(NC(=O)NC3CCCCC3)ccc2O1 ?
T cruzi growth-1: 118*; KDM4C inh: -4; T cruzi growth-2: 106*; T cruzi growth-3: 36; NIH3T3 tox: 2; 3T3 cytotox 2: -3

What do the screens show for `COc1ccc(NC(=O)N(C)C[C@@H]2OCCCC[C@@H](C)Oc3ccc(NC(=O)Nc4cccc5ccccc45)cc3C(=O)N([C@@H](C)CO)C[C@@H]2C)cc1`?
T cruzi growth-1: -7; IDH1 R132H inh: -4; KDM4C inh: 0

What do the screens show for `COc1ccccc1NC(=O)N1CCCCN2[C@H](CO)[C@H](c3ccc(-c4ccc(C)cc4)cc3)[C@@H]2C1`?
T cruzi growth-1: 87; KDM4C inh: -1

How did CCS(=O)(=O)N1CCCCN2[C@H](CO)[C@H](c3ccc(-c4ccc(C#N)cc4)cc3)[C@@H]2C1 do in these assays?
T cruzi growth-1: 55; KDM4C inh: -2

What do the screens show for `COc1cccc(S(=O)(=O)N2CCCCN3[C@H](CO)[C@H](c4ccc(-c5cccnc5)cc4)[C@H]3C2)c1`?
T cruzi growth-1: 110*; KDM4C inh: -1; T cruzi growth-2: 97*; T cruzi growth-3: 66; NIH3T3 tox: 33; 3T3 cytotox 2: 35*

How did O=C(Nc1ccc(F)cc1)N1CCCCN2[C@@H](CO)[C@@H](c3ccc(-c4ccncc4)cc3)[C@@H]2C1 do in these assays?
T cruzi growth-1: 72; KDM4C inh: -2

What do the screens show for `O=C([C@@H]1[C@@H](CO)[C@@H]2Cn3c(ccc(-c4cccc(F)c4)c3=O)[C@@H]2N1Cc1cocn1)N1CCCCC1`?
T cruzi growth-1: 83; KDM4C inh: 9

Results for COc1ccc(NC(=O)Nc2ccc3c(c2)C(=O)N([C@@H](C)CO)C[C@H](C)[C@H](CN(C)CC2CCCCC2)OCCCC[C@H](C)O3)cc1 ?
T cruzi growth-1: 68; IDH1 R132H inh: 1; KDM4C inh: -1

Results for Cc1cc(C(=O)Nc2cccc3c2O[C@H](CN(C)Cc2ccc(Cl)c(Cl)c2)[C@@H](C)CN([C@H](C)CO)C3=O)n(C)n1 ?
T cruzi growth-1: 57; KDM4C inh: -1

Results for Cc1ccc(S(=O)(=O)Nc2ccc3c(c2)C(=O)N([C@H](C)CO)C[C@@H](C)[C@@H](CN(C)CC2CCCCC2)OCCCC[C@H](C)O3)cc1 ?
T cruzi growth-1: 93; IDH1 R132H inh: -5; KDM4C inh: -3
